Measured values published in PubChem BioAssay.
Inconclusive results are not listed. Calls of active or inactive are those of the source.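 Rule for the calls, unless noted: active = RAM network inhibition above 8.4% in each of two replicates, 3 SD over the compound average; inconclusive = above 8.4% inhibition in only one replicate; inactive = 8.4% inhibition or less in each replicate.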

Legend:
[1] = OD615 S. cerevisiae growth inhibition, permissive medium, pilot counter-assay, permissive growth control for S. cerevisiae lifespan shortening project (AID 705;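 active = growth inhibition above 25% in both replicates, a cutoff set 3 SD above the mean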); settings: OD615, 24 h, at 10 µM, stronger effect = higher value
Summary of the method: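 Material: engineered DeaD yeast; Compound: one dose 10 µM, DMSO 0.25% final; Detection: absorbance (optical density) at 615 nm; Buffer or medium: permissive raffinose/galactose medium; Timing: 24 h exposure, 30 °C.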

[2] = Restrictive medium S. cerevisiae growth inhibition, OD615, pilot screen of yeast lifespan reduction project, restrictive growth control (AID 706;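 active = growth inhibition above a set limit, 3 SD over mean compound inhibition, in both replicates, cut at about 43% in these data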;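 note: modified DeaD lifespan yeast strain shifted to restrictive glucose medium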); settings: OD615, 48 h, at 10 µM, stronger effect = higher value
Summary of the method: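 Buffer or medium: restrictive glucose medium (CSMM-D); test system: modified S. cerevisiae; doses: single dose of 10 µM compound final, 0.25% DMSO; schedule: 48 h compound exposure at 30 °C; detection: absorbance (optical density) measured at 615 nm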

[3] = viability gain of MRP-1-high H69AR cells under doxorubicin, pilot screen, MRP-1 activator project, CellTiter-Glo, duplicate (AID 807;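 active = viability increase at or above a cutoff of the median across tested compounds plus 3 SD, cut at about 8.5% in these data, passing the limit was not always enough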;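 note: compound pretreatment 18-22 h then 72 h combined with doxorubicin; 0% = doxorubicin alone and 100% = vehicle without doxorubicin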); settings: H69AR viability with doxorubicin, CellTiter-Glo luminescence; at 10 µM; stronger effect = higher value
[4] = growth suppression of beta-catenin knockout HCT116, pilot screen, human colon tumor cells (AID 823;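 active = cell viability at or below a set limit in both duplicate runs, the limit being the all-compound median minus 4 SD, cut at about 23% in these data, passing the limit was not always enough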;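 note: 0% = wells killed by 20 µM Hyamine and 100% = untreated DMSO cell wells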); settings: CellTiter-Glo, 60 h, at 10 µM, stronger effect = lower value
[5] = inhibitors of the yeast RAM network, pilot screen, dse1pr::URA3 reporter, 5-FOA selection (AID 869;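 active = inhibition over a set limit, the all-compound mean plus 3 SD, in both replicate runs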;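 note: 0% = DMSO wells with no growth and 100% = 10 µM 1-NA-PP1 with full growth; RAM network block rescues cells from 5-FOA so hits raise OD615 growth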); settings: S. cerevisiae dse1pr::URA3 5-FOA growth, OD615, 2 d; at 10 µM; stronger effect = higher value; strain carries analog-sensitive mutant Cbk1 kinase
[6] = RAM signaling pathway blockade in yeast – S. cerevisiae, Pdr1DBD-CYC8 efflux-inhibited sensitized strain, primary screen (AID 1298);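 note: 0% = DMSO untreated cells without growth and 100% = 10 µM 1-NA-PP1 full growth; higher means more yeast growth rescued from 5-FOA killing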; settings: S. cerevisiae cbk1-as DSE1-URA3 strain, 5-FOA growth OD615, 2 d; at 50 µM; stronger effect = higher value

O=C(NCc1nc2ccccc2[nH]1)c1ccc(S(=O)(=O)N2CCOCC2)cc1
inactive: growth inhibition [1] -9.52% | growth inhibition [2] -0.75% | viability increase [3] -2.83% | viability [4] 85.8% | inhibition [5] 1.77% | RAM network inhibition [6] 3.06%

CC(C)c1ccc(-c2nc(N3CCCC3)nc3n[nH]c(N)c23)cc1
inactive: growth inhibition [1] -26.6% | growth inhibition [2] 10.3% | viability increase [3] -5.36% | viability [4] 69.8% | inhibition [5] 3.83% | RAM network inhibition [6] 10.8%

CC(C)Sc1nc(NCc2ccco2)c2c3c(sc2n1)COC(C)(C)C3
inactive: growth inhibition [1] 3.17% | growth inhibition [2] 22.4% | viability increase [3] -8.23% | viability [4] 56% | inhibition [5] -0.26% | RAM network inhibition [6] 7.33%

Nn1c(SCC(=O)NC2CCCCC2)nnc1-c1ccccc1
inactive: growth inhibition [1] -25.7% | growth inhibition [2] 8.66% | viability increase [3] -1.37% | viability [4] 98.8% | inhibition [5] 2.28% | RAM network inhibition [6] 4.63%

COc1cc(C2=Nc3c(c(C)nn3-c3ccccc3)P(=O)(N3CCOCC3)O2)cc(OC)c1OC (stereo not given)
inactive: growth inhibition [1] 12.4% | growth inhibition [2] 0.78% | viability increase [3] -2.26% | viability [4] 92% | inhibition [5] 0.485% | RAM network inhibition [6] 2.86%

CCOC(=O)C1CCCN(C(=O)CC(C)c2ccccc2)C1 (stereo not given)
inactive: growth inhibition [1] -14.4% | growth inhibition [2] -0.005% | viability increase [3] -1.25% | viability [4] 104% | inhibition [5] 1.57% | RAM network inhibition [6] 3.91%

CCC(=O)c1cn(CC(=O)NCC2CCCO2)c2ccccc12 (stereo not given)
inactive: growth inhibition [1] 0.725% | growth inhibition [2] 12.5% | viability increase [3] -3.8% | viability [4] 96.7% | inhibition [5] 2.02% | RAM network inhibition [6] 1.98%

C=C(C)Cn1c(CCCNC(=O)CCC)nc2ccccc21
inactive: growth inhibition [1] -14.9% | growth inhibition [2] 7.12% | viability increase [3] -0.37% | viability [4] 94.7% | inhibition [5] -0.295% | RAM network inhibition [6] 1.57%

CCOC(=O)/C=c1\sc2n(c1=O)CCN=2
inactive: growth inhibition [1] -0.765% | growth inhibition [2] -2% | viability increase [3] -3.32% | viability [4] 91.9% | inhibition [5] 1.44% | RAM network inhibition [6] 2.73%

Cc1ccc(C(=O)N2CCN(C)CC2)cc1S(=O)(=O)N1CCCCC1
inactive: growth inhibition [1] 0.05% | growth inhibition [2] -11.5% | viability increase [3] -2.65% | viability [4] 90.1% | inhibition [5] 1.31% | RAM network inhibition [6] 0.57%

CC(=O)Nc1c(C(=O)c2ccc(F)cc2)oc2ccccc12
inactive: growth inhibition [1] -23.1% | growth inhibition [2] -4.12% | viability increase [3] -3.23% | viability [4] 87.4% | inhibition [5] 2.3% | RAM network inhibition [6] 7.49%

CCCCNC(=O)C1C2C=CC3(CN(Cc4ccc(C)cc4)C(=O)C13)O2 (stereo not given)
inactive: growth inhibition [1] 2.61% | growth inhibition [2] -16.4% | viability increase [3] -2.02% | viability [4] 95.1% | inhibition [5] 0.08% | RAM network inhibition [6] 0.67%

Brc1cc(Br)c2ncnc(N3CCCCC3)c2c1
inactive: growth inhibition [1] -2.35% | growth inhibition [2] -19.5% | viability increase [3] -7.95% | inhibition [5] 2.7% | RAM network inhibition [6] 2.58%
active: viability [4] 15.9%

CC(=O)c1c(C)n(-c2ccc(N(C)C)cc2)c2ccc(OCC(N)=O)cc12
inactive: growth inhibition [1] -8.79% | growth inhibition [2] -6.18% | viability increase [3] -4.87% | viability [4] 84.8% | inhibition [5] 2.3% | RAM network inhibition [6] 6.29%

O=C(Nc1nnc(-c2ccc3c(c2)CCCC3)o1)c1ccccc1Cl
inactive: growth inhibition [1] -7.88% | growth inhibition [2] 18.4% | viability increase [3] -4.31% | viability [4] 34.6% | inhibition [5] 2.51% | RAM network inhibition [6] 4.48%

COCCn1c(=O)[nH]c2cc(C(=O)NCCN3CCN(c4ccccc4F)CC3)ccc2c1=O
inactive: growth inhibition [1] 0.575% | growth inhibition [2] 4.3% | viability increase [3] -1.27% | viability [4] 94.3% | inhibition [5] 1.31% | RAM network inhibition [6] 9.5%

Cc1c(NC(=O)CCC2CCCCC2)c(=O)n(-c2ccccc2)n1C
inactive: growth inhibition [1] 5.74% | growth inhibition [2] 3.62% | viability increase [3] -0.39% | viability [4] 99.4% | inhibition [5] 0.965% | RAM network inhibition [6] 3.28%

CCN1CCN(Cc2nc3c(c(=O)n(C)c(=O)n3C)n2C(C)C(C)=O)CC1 (stereo not given)
inactive: growth inhibition [1] -32.2% | growth inhibition [2] -4.38% | viability increase [3] -1.83% | viability [4] 89.7% | inhibition [5] 1.41% | RAM network inhibition [6] 4.46%

CN1CCc2c(sc3nc(SCC(=O)N4CCOCC4)nc(N)c23)C1
inactive: growth inhibition [1] -4.38% | growth inhibition [2] 0.52% | viability increase [3] -4.4% | viability [4] 95.1% | inhibition [5] 0.215% | RAM network inhibition [6] 5.05%

COc1ccc(-c2nnc(NC(=O)c3cc(Cl)ccc3Cl)o2)cc1
inactive: growth inhibition [1] 4.57% | growth inhibition [2] 4.36% | viability increase [3] -5.58% | viability [4] 35.9% | inhibition [5] 2.53% | RAM network inhibition [6] 8.05%

COCCCNC(=O)c1cc2c(=O)n(C)c3ccccc3c2n1C
inactive: growth inhibition [1] -7.96% | growth inhibition [2] -5.92% | viability increase [3] -7.13% | viability [4] 36.5% | inhibition [5] 0.345% | RAM network inhibition [6] 4.4%

CCOC(=O)CNC(=O)c1cn(C)c(=O)c2cc(OC)c(OC)cc12
inactive: growth inhibition [1] -29.2% | growth inhibition [2] -3.25% | viability increase [3] -2.81% | viability [4] 86.5% | inhibition [5] 0.24% | RAM network inhibition [6] 2.87%

CCC(=O)c1cc(F)c(N2CCN(S(=O)(=O)c3ccccc3)CC2)cc1C
inactive: growth inhibition [1] -21.4% | growth inhibition [2] 0.885% | viability increase [3] 0.77% | viability [4] 59.2% | inhibition [5] 0.65% | RAM network inhibition [6] 1.67%

Cc1nc(-n2nnc3ccccc32)c2c3c(sc2n1)CCCC3
inactive: growth inhibition [1] -14.5% | growth inhibition [2] 0.92% | viability increase [3] -2.54% | viability [4] 82% | inhibition [5] 1.11% | RAM network inhibition [6] 3.02%

CCn1cc(C(=O)NCc2cccnc2)c2cc(OC)c(OC)cc2c1=O
inactive: growth inhibition [1] -18.3% | growth inhibition [2] -10% | viability increase [3] -2.26% | viability [4] 95.7% | inhibition [5] 1.67% | RAM network inhibition [6] 7.22%

Cn1cnnc1SCc1ccc(C(=O)O)cc1
inactive: growth inhibition [1] -5.04% | growth inhibition [2] 7.69% | viability increase [3] -1.36% | viability [4] 98.1% | inhibition [5] 1.06% | RAM network inhibition [6] 1.81%

COc1ccccc1NC1=NCC(=O)N1Cc1ccccc1
inactive: growth inhibition [1] -30.4% | growth inhibition [2] -3.24% | viability increase [3] -0.5% | viability [4] 93.9% | inhibition [5] 3.58% | RAM network inhibition [6] 4.78%

CCOC(=O)c1c(NC(=O)c2ccc(Cl)s2)sc(C)c1C
active: viability [4] 12.6%
inactive: growth inhibition [1] -6.9% | growth inhibition [2] -11.2% | viability increase [3] -8.89% | inhibition [5] 2.4% | RAM network inhibition [6] 5.6%

CCOC(=O)C1=C(N)OC2=C(C(=O)CCC2)C1c1cccnc1 (stereo not given)
inactive: growth inhibition [1] -6.66% | growth inhibition [2] 4.47% | viability increase [3] -2.49% | viability [4] 104% | inhibition [5] 1.22% | RAM network inhibition [6] 2.44%

Fc1ccc(Br)cc1C1C=C(c2cccnc2)Nc2ncnn21 (stereo not given)
active: growth inhibition [2] 46.9% | RAM network inhibition [6] 21.7%
inactive: growth inhibition [1] 6.35% | viability increase [3] -4.62% | viability [4] 44.5% | inhibition [5] 3.21%

Cc1ccc(C(=O)c2cn[nH]c2-c2cc(Cl)ccc2O)cc1
inactive: growth inhibition [1] 7.61% | growth inhibition [2] 1.2% | viability increase [3] -0.14% | viability [4] 95.7% | inhibition [5] 1.08% | RAM network inhibition [6] -1.14%

CC1(C)Cc2c(sc3nc(SCC(=O)N4CCOCC4)nc(N)c23)CO1
inactive: growth inhibition [1] -2.9% | growth inhibition [2] 18.3% | viability increase [3] -3.19% | viability [4] 98.9% | inhibition [5] 1.49% | RAM network inhibition [6] 0.62%

CSc1nnc(C2CCCN2)n1C (stereo not given)
inactive: growth inhibition [1] -16.9% | growth inhibition [2] -7.04% | viability increase [3] -0.51% | viability [4] 90.9% | inhibition [5] 2.88% | RAM network inhibition [6] -0.16%

CN1c2ccccc2-c2nc3ccccc3n2C1c1ccccn1 (stereo not given)
inactive: growth inhibition [1] -1.57% | growth inhibition [2] -3.9% | viability increase [3] -3.85% | viability [4] 73.8% | inhibition [5] 0.56% | RAM network inhibition [6] 4.06%

O=C(NCC1COc2ccccc2O1)c1ccc(NC(=O)C2CCCO2)cc1 (stereo not given)
inactive: growth inhibition [1] -15.3% | growth inhibition [2] 3.32% | viability increase [3] 0.86% | viability [4] 99.7% | inhibition [5] 4.43% | RAM network inhibition [6] 8.99%

CN1CCc2c(sc3c2c(=O)n(-c2ccc(Cl)cc2)c2nncn32)C1
inactive: growth inhibition [1] -12.1% | growth inhibition [2] 7.29% | viability increase [3] 0.1% | viability [4] 92.1% | inhibition [5] 1.45% | RAM network inhibition [6] 2.09%

CC1(C)Cc2c(sc3c2c(=N)n(Cc2ccco2)c(=O)n3Cc2ccc(F)cc2)CO1
inactive: growth inhibition [1] -14.4% | growth inhibition [2] -4.37% | viability increase [3] -6.4% | viability [4] 56.5% | inhibition [5] 1.44% | RAM network inhibition [6] 6.85%

CCOc1cc(OCC)cc(C(=O)Nc2cccnc2)c1
inactive: growth inhibition [1] -12.6% | growth inhibition [2] -12.7% | viability increase [3] -1.99% | viability [4] 100% | inhibition [5] 1.77% | RAM network inhibition [6] 4.32%

CCCCn1c(C(C)NC(=O)c2cccs2)nc2ccccc21 (stereo not given)
inactive: growth inhibition [1] -10.5% | growth inhibition [2] -2.79% | viability increase [3] -3.37% | viability [4] 89% | inhibition [5] 1.42% | RAM network inhibition [6] 3.28%

CN1CCCCc2c1[nH]c1ccccc1c2=O
inactive: growth inhibition [1] 8.28% | growth inhibition [2] 2.2% | viability increase [3] -3.35% | viability [4] 95.8% | inhibition [5] 0.42% | RAM network inhibition [6] -1.45%
